Assay [1] addresses DNA topoisomerase 2-alpha (Homo sapiens) (UniProt P11388). The note with it: 50 uM.
The target is the same in assay [2]. The note with it: 50 uM. The source holds these as a separate data set.
Assay [3] has as its target T1, DNA topoisomerase 1 (Homo sapiens) (UniProt P11387).
T1 sequence (whole entry): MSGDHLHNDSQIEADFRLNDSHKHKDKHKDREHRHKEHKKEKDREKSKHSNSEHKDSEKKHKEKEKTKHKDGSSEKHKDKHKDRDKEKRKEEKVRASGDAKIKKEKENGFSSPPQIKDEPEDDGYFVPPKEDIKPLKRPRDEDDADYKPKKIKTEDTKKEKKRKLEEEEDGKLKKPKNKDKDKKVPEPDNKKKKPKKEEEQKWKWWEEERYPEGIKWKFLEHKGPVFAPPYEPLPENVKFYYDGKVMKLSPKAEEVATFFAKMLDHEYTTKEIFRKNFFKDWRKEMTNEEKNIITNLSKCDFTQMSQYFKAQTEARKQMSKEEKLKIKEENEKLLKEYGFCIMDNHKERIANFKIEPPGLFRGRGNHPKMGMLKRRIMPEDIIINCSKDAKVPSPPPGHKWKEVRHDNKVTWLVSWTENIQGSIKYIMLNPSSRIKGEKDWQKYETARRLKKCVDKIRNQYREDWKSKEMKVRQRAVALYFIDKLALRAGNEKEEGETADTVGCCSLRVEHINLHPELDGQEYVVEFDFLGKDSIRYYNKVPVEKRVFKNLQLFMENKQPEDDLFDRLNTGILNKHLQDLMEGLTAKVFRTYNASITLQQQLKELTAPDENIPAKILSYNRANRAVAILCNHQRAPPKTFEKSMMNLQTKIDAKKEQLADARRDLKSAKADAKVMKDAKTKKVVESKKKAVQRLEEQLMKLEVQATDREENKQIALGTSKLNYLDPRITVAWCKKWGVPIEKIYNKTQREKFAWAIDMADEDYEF
Put plainly: Inhibition of human recombinant topoisomerase 1 assessed as cleavage of 117-mer DNA fragment at 20 to 50 uM using ethidium bromide staining by agarose gel electrophoresis analysis.

Assay [4] deals with Calf thymus DNA. The experiment in a line: Binding affinity to calf thymus DNA by circular dichroism analysis. Type of assay: nucleic-acid assay. The note with it: Bos taurus. On the technique in general: Circular dichroism is widely used to follow secondary structure.
Assay [5] deals with HT-29. The experiment in a line: Cytotoxicity against human HT-29 cells after 72 hrs by MTS assay. Type of assay: functional, cell-based. The note with it: HT-29, 72 h. Background: Tetrazolium assays rely on reduction of a dye to a coloured formazan, in cell work by metabolically active cells.
For assay [6], the target named is T1, DNA topoisomerase 1 (Homo sapiens). Put plainly: Inhibition of human recombinant topoisomerase 1-mediated relaxation of supercoiled pUC19 DNA assessed as formation of nicked DNA at 0.2 to 10 uM using ethidium bromide staining by agarose gel electrophoresis. The gist of the method: (§1)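 Supercoiled pUC19 plasmid (130 ng) was incubated with 4 units of human recombinant Top1 at 37 °C for 45 min in relaxation buffer (50 mM Tris pH 7.8, 50 mM KCl, 10 mM MgCl2, 1 mM DTT, 1 mM EDTA, 1 mM ATP) with increasing compound concentrations. Products were resolved on 1% agarose at room temperature, 2 h at 120 V, then stained with ethidium bromide and imaged under UV.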

Assay [7] has the same target. The experiment in a line: Inhibition of camptothecin-induced poisoning effect of human topoisomerase 1 assessed as suppression of CPT-induced 117 bp DNA cleavage by SDS-PAGE analysis.
The subject of assay [8] is Calf thymus DNA. Put plainly: Binding affinity to calf thymus DNA at 20 uM by UV-vis spectrophotometry analysis. Type of assay: nucleic-acid assay. To be noted: Bos taurus.
For assay [9], the target named is DNA topoisomerase 2-alpha (Homo sapiens) (UniProt P11388). Put plainly: Inhibition of human topoisomerase 2 assessed as formation of linear form of supercoiled pUC19 DNA at 50 uM after 45 mins using ethidium bromide staining by agarose gel analysis.
Assay [10] shares this target. The experiment in a line: Inhibition of human topoisomerase 2 assessed as formation of nicked form of supercoiled pUC19 DNA at 50 uM after 45 mins using ethidium bromide staining by agarose gel analysis.
Assay [11] deals with HT-29. Put plainly: Cell cycle arrest in human HT-29 cells at G2/M phase at 0.1 to 2.5 uM after 48 hrs using propidium iodide staining by FACS analysis. The format is functional, cell-based. The gist of the method:
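Exponentially growing HT-29 colon carcinoma cells (300,000 per well) were plated for 24 h, then exposed to 0.1, 1 or 2.5 µM compound for 48 h. Cells were fixed, stained with propidium iodide and analysed by flow cytometry (FACScan).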

The test system of the next assay is Nucleic Acid. The experiment in a line: Binding affinity to 265 bp of 3'-end-radio-labelled DNA fragment at 0.5 to 5 uM treated 15 mins before Dnase 1-mediated digestion by footprinting assay. The format is nucleic-acid assay. In outline: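 DNase I footprinting. It was equilibrated with compound for 15 min at 37 °C, then digested 3 min with DNase I (0.01 unit/ml) in 20 mM NaCl, 2 mM MgCl2, 2 mM MnCl2, pH 7.3. Samples were lyophilised, denatured at 90 °C and run on an 8% denaturing polyacrylamide gel.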

In assay [12] the target is T1, DNA topoisomerase 1 (Homo sapiens). The experiment in a line: Inhibition of human recombinant topoisomerase 1-mediated relaxation of supercoiled pUC19 DNA assessed as formation of nicked DNA at 0.1 to 5 uM using ethidium bromide staining by agarose gel electrophoresis. The gist of the method:
as §1

The structures appear in SMILES notation. The source made the active and inactive calls. The rule behind the calls is not given here.

Chain of DNA topoisomerase 2-alpha (Homo sapiens) (P11388 whole entry): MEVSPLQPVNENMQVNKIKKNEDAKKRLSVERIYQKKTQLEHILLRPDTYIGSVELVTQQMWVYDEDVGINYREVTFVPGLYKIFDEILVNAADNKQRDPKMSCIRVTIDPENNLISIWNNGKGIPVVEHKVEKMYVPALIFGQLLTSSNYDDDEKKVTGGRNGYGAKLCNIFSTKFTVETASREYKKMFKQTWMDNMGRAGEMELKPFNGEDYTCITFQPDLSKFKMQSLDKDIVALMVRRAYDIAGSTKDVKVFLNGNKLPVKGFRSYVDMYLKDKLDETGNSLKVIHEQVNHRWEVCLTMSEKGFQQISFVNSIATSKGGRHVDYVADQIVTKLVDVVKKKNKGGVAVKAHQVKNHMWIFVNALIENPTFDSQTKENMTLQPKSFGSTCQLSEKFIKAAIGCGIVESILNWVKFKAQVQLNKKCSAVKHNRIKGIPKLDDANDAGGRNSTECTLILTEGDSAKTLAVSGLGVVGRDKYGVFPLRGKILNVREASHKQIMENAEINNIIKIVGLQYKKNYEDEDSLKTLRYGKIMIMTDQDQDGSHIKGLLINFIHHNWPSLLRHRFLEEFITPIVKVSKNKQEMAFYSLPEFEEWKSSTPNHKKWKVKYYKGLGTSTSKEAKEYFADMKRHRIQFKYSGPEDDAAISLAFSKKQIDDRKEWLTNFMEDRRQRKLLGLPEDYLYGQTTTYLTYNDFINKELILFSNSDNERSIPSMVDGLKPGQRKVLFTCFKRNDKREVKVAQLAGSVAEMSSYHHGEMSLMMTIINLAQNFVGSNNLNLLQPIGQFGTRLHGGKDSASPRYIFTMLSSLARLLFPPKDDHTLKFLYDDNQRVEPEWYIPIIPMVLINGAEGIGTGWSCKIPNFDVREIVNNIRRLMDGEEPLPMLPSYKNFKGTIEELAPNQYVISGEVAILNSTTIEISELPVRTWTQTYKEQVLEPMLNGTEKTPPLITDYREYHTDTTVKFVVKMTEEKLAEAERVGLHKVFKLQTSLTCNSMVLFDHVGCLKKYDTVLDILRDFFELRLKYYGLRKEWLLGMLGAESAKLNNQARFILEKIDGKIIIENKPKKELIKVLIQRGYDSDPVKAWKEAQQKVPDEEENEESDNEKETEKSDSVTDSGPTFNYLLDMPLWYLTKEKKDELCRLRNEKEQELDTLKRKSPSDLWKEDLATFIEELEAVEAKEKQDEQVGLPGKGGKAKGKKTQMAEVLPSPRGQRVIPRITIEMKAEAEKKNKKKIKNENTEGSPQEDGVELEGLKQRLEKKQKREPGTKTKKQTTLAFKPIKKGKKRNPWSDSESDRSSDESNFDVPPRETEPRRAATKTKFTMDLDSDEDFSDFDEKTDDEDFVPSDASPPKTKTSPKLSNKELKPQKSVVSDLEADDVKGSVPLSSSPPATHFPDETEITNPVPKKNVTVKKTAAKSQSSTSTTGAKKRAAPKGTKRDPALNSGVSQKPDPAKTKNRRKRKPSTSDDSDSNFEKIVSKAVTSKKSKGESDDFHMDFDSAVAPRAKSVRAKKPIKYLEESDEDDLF

As for `COc1cc([C@@H]2c3cc4c(cc3[C@@H](O[C@@H]3O[C@@H]5CO[C@@H](C)O[C@H]5[C@H](O)[C@H]3O)[C@H]3COC(=O)[C@H]23)OCO4)cc(OC)c1O`, the inhibition entry in assay [1] and in assay [2] was “Active” in each case.
As for `COc1cc2c(NCCN(C)C)nc3c4ccncc4ccc3c2cc1OC`, the inhibition result in [3], in assay [9] and in assay [10] was “inactive” each time. Also, the outcome in the assay with Calf thymus DNA [4], in the assay on Calf thymus DNA [8] and in the assay with HT-29 [11] was Active. The 50% inhibitory concentration (IC50) – broadly, the concentration needed to halve the response being measured – in the assay with HT-29 [5] is 1020 nM. For the same molecule, the inhibition result (in [6]; in the assay on Nucleic Acid) was “Active” throughout. In assay [7], the inhibition entry is “Dose-dependent effect”. Besides, the “Top1 relaxation inhibition (qualitative call)” value in assay [12] is “Active”.

These data come from ChEMBL document CHEMBL1782029, “Synthesis and biological evaluation of N-substituted benzo[c]phenanthrolines and benzo[c]phenanthrolinones as antiproliferative agents” (Eur J Med Chem, 2011).
